Experimental data taken from ChEMBL document CHEMBL1139506, “Effect on K(ATP) channel activation properties and tissue selectivity of the nature of the substituent in the 7- and the 3-position of 4H-1,2,4-benzothiadiazine 1,1-dioxides” (J Med Chem, 2005).
One block for each compound: values may come before it.

Legend:
Rattus norvegicus [1] = species: Rattus norvegicus; assay: Concentration required for relaxation of the 30 mM KCl-induced contraction of rat aortic rings (n=4); format: functional; conditions: Aorta, read-out: ED50 (the source's name)
Summary of the method: (§1)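 Endothelium-denuded transverse aortic rings (3-4 mm) from fed Wistar rats (180-200 g); isometric tension by force transducer. After 60 min equilibration, contracted with 30 mM KCl; at stable tension, drug added cumulatively until maximal relaxation or up to 0.3 mM. Relaxation expressed as % of KCl contraction; ED50 (50% inhibition of KCl plateau) from dose curves; mean ± SEM (n).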

Rattus norvegicus [2] = species: Rattus norvegicus; assay: Effect on insulin secretion from rat pancreatic islets at 10 uM concentration (n=23); format: functional
Summary of the method: (§2)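 Islets isolated by collagenase from fed Wistar rats (180-220 g); groups of 10 preincubated 30 min, 37 °C, in bicarbonate salt medium with 2.8 mM glucose, 0.5% dialyzed albumin, O2/CO2 95:5. Then incubated 90 min, 37 °C, with 16.7 mM glucose plus drug. Insulin measured by radioimmunoassay against rat insulin standard; expressed as % of drug-free 16.7 mM glucose control; mean ± SEM (n).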

Rattus norvegicus [3] = species: Rattus norvegicus; assay: Effect on insulin secretion from rat pancreatic islets at 10 uM concentration (n=16); format: functional; summary of the method: as §2
Rattus norvegicus [4] = species: Rattus norvegicus; assay: Effect on insulin secretion from rat pancreatic islets at 10 uM concentration (n=15); format: functional; summary of the method: as §2
Rattus norvegicus [5] = species: Rattus norvegicus; assay: Effect on insulin secretion from rat pancreatic islets at 50 uM concentration (n=15); format: functional; summary of the method: as §2
Rattus norvegicus [6] = species: Rattus norvegicus; assay: ED50/IC50 ratio was determined; format: functional
Rattus norvegicus [7] = species: Rattus norvegicus; assay: Concentration required for 50% inhibition of insulin release in rat pancreatic B-cells; format: functional, cell-based
Rattus norvegicus [8] = species: Rattus norvegicus; assay: Effect on insulin secretion from rat pancreatic islets at 10 uM concentration (n=14); format: functional; summary of the method: as §2
Rattus norvegicus [9] = species: Rattus norvegicus; assay: Effect on insulin secretion from rat pancreatic islets at 50 uM concentration (n=12); format: functional; summary of the method: as §2
Rattus norvegicus [10] = species: Rattus norvegicus; assay: Effect on insulin secretion from rat pancreatic islets at 1 uM concentration (n=16); format: functional; summary of the method: as §2
Rattus norvegicus [11] = species: Rattus norvegicus; assay: Effect on insulin secretion from rat pancreatic islets at 10 uM concentration (n=24); format: functional; summary of the method: as §2
Rattus norvegicus [12] = species: Rattus norvegicus; assay: Effect on insulin secretion from rat pancreatic islets at 50 uM concentration (n=18); format: functional; summary of the method: as §2
[13] = Ionization constant was determined; format: physicochemical
Summary of the method: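 Ionization constant found by UV spectroscopy in aqueous buffers spanning pH 5 to 12; pKa calculated with the Debye-Hückel equation at the absorbance maximum of the basic form.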

Rattus norvegicus [14] = species: Rattus norvegicus; assay: Concentration giving 50% relaxation of the 30 mM KCl-induced contraction of rat aortic rings (n=5); format: functional; conditions: Aorta, read-out: ED50 (the source's name); summary of the method: as §1
Rattus norvegicus [15] = species: Rattus norvegicus; assay: Effect on insulin secretion from rat pancreatic islets at 1 uM concentration (n=20); format: functional; summary of the method: as §2
Rattus norvegicus [16] = species: Rattus norvegicus; assay: Concentration giving 50% relaxation of the 30 mM KCl-induced contraction of rat aortic rings (n=6); format: functional; conditions: Aorta, read-out: ED50 (the source's name); summary of the method: as §1
Rattus norvegicus [17] = species: Rattus norvegicus; assay: Effect on insulin secretion from rat pancreatic islets at 10 uM concentration (n=32); format: functional
Rattus norvegicus [18] = species: Rattus norvegicus; assay: Effect on insulin secretion from rat pancreatic islets at 50 uM concentration (n=35); format: functional
Rattus norvegicus [19] = species: Rattus norvegicus; assay: Effect on insulin secretion from rat pancreatic islets at 1 uM concentration (n=31); format: functional
Rattus norvegicus [20] = species: Rattus norvegicus; assay: Effect on insulin secretion from rat pancreatic islets at 50 uM concentration (n=21); format: functional; summary of the method: as §2
Rattus norvegicus [21] = species: Rattus norvegicus; assay: Concentration giving 50% relaxation of the 30 mM KCl-induced contraction of rat aortic rings (n=8); format: functional, Aorta; conditions: Rattus norvegicus, Aorta; read-out: ED50 (the source's name); summary of the method: as §1
Rattus norvegicus [22] = species: Rattus norvegicus; assay: Effect on insulin secretion from rat pancreatic islets at 10 uM concentration (n=22); format: functional; summary of the method: as §2
Rattus norvegicus [23] = species: Rattus norvegicus; assay: Effect on insulin secretion from rat pancreatic islets at 50 uM concentration (n=20); format: functional; summary of the method: as §2
Rattus norvegicus [24] = species: Rattus norvegicus; assay: Effect on insulin secretion from rat pancreatic islets at 1 uM concentration (n=15); format: functional; summary of the method: as §2
Rattus norvegicus [25] = species: Rattus norvegicus; assay: Concentration required for relaxation of the 30 mM KCl-induced contraction of rat aortic rings; Precipitate; format: functional; conditions: Aorta; summary of the method: as §1
Rattus norvegicus [26] = species: Rattus norvegicus; assay: Effect on insulin secretion from rat pancreatic islets at 10 uM concentration (n=13); format: functional; summary of the method: as §2
Rattus norvegicus [27] = species: Rattus norvegicus; assay: Effect on insulin secretion from rat pancreatic islets at 50 uM concentration (n=13); format: functional; summary of the method: as §2
Rattus norvegicus [28] = species: Rattus norvegicus; assay: Effect on insulin secretion from rat pancreatic islets at 1 uM concentration (n=14); format: functional; summary of the method: as §2
Rattus norvegicus [29] = species: Rattus norvegicus; assay: Effect on insulin secretion from rat pancreatic islets at 50 uM concentration (n=14); format: functional; summary of the method: as §2
Rattus norvegicus [30] = species: Rattus norvegicus; assay: Effect on insulin secretion from rat pancreatic islets at 50 uM concentration (n=16); format: functional; summary of the method: as §2

SMILES: COc1ccc2c(c1)S(=O)(=O)NC(NC(C)C)=N2
pKa [13]: 10.1
Ratio (Rattus norvegicus [6]): 74
EC50 (Rattus norvegicus [14]): 274 µM
IC50 (Rattus norvegicus [7]): 3700 nM
Residual insulin release (Rattus norvegicus [11]): 8.5%
Residual insulin release (Rattus norvegicus [9]): 4.4%
Residual insulin release (Rattus norvegicus [15]): 67.6%

SMILES: CC(C)NC1=NS(=O)(=O)c2cc(Cl)ccc2N1
Ratio (Rattus norvegicus [6]): 52
EC50 (Rattus norvegicus [16]): 36.3 µM
IC50 (Rattus norvegicus [7]): 700 nM
Residual insulin release (Rattus norvegicus [17]): 4.9%
Residual insulin release (Rattus norvegicus [18]): 5.7%
Residual insulin release (Rattus norvegicus [19]): 36.2%

SMILES: CCOc1ccc2c(c1)S(=O)(=O)NC(NC1CCC1)=N2
EC50 (Rattus norvegicus [1]): > 300 µM
Residual insulin release (Rattus norvegicus [3]): 84.9%

SMILES: COC(=O)c1ccc2c(c1)S(=O)(=O)NC(NC(C)C)=N2
EC50 (Rattus norvegicus [21]): > 200 µM
Residual insulin release (Rattus norvegicus [22]): 95.7%
Residual insulin release (Rattus norvegicus [23]): 94.3%

SMILES: CC(C)NC1=NS(=O)(=O)c2ccccc2N1
pKa [13]: 9.98
Ratio (Rattus norvegicus [6]): >79
EC50 (Rattus norvegicus [1]): > 300 µM
IC50 (Rattus norvegicus [7]): 3800 nM
Residual insulin release (Rattus norvegicus [3]): 34.9%
Residual insulin release (Rattus norvegicus [24]): 73.7%

SMILES: O=S1(=O)N=C(NC2CCC2)Nc2ccccc21
ED50 (Rattus norvegicus [25]): Insoluble
Residual insulin release (Rattus norvegicus [8]): 29.8%
Residual insulin release (Rattus norvegicus [10]): 79.9%

SMILES: CC(C)NC1=NS(=O)(=O)c2cc(C(F)(F)F)ccc2N1
pKa [13]: 8.96
Ratio (Rattus norvegicus [6]): 7.7
EC50 (Rattus norvegicus [16]): 13.1 µM
IC50 (Rattus norvegicus [7]): 1700 nM
Residual insulin release (Rattus norvegicus [26]): 7.4%
Residual insulin release (Rattus norvegicus [27]): 7.1%
Residual insulin release (Rattus norvegicus [28]): 71.5%

SMILES: COc1ccc2c(c1)S(=O)(=O)NC(NC1CCC1)=N2
Ratio (Rattus norvegicus [6]): 72
EC50 (Rattus norvegicus [16]): 157 µM
IC50 (Rattus norvegicus [7]): 2200 nM
Residual insulin release (Rattus norvegicus [4]): 14.1%
Residual insulin release (Rattus norvegicus [9]): 4%
Residual insulin release (Rattus norvegicus [28]): 71.3%

SMILES: CC(C)NC1=NS(=O)(=O)c2cc(C(=O)O)ccc2N1
EC50 (Rattus norvegicus [1]): > 300 µM
Residual insulin release (Rattus norvegicus [2]): 96.6%
Residual insulin release (Rattus norvegicus [30]): 98.6%

More lines, main results first:

EC50 (Rattus norvegicus [1]): 175 µM
SMILES: CC(C)NC1=NS(=O)(=O)c2cc(C(N)=O)ccc2N1
Residual insulin release (Rattus norvegicus [2]): 76.6%

EC50 (Rattus norvegicus [1]): > 300 µM
SMILES: CCNC1=NS(=O)(=O)c2cc(S(C)(=O)=O)ccc2N1
Residual insulin release (Rattus norvegicus [3]): 91.6%

EC50 (Rattus norvegicus [1]): 127 µM
SMILES: CC(C)NC1=NS(=O)(=O)c2cc(S(C)(=O)=O)ccc2N1
Residual insulin release (Rattus norvegicus [4]): 90.5%

EC50 (Rattus norvegicus [1]): > 300 µM
SMILES: CCCNC1=NS(=O)(=O)c2cc(C(=O)O)ccc2N1
Residual insulin release (Rattus norvegicus [4]): 97.6%
Residual insulin release (Rattus norvegicus [5]): 95.3%

EC50 (Rattus norvegicus [1]): > 300 µM
IC50 (Rattus norvegicus [7]): 8900 nM
SMILES: CCCNC1=NS(=O)(=O)c2cc(OC)ccc2N1
Ratio (Rattus norvegicus [6]): >34
Residual insulin release (Rattus norvegicus [8]): 47.4%
Residual insulin release (Rattus norvegicus [9]): 6.3%
Residual insulin release (Rattus norvegicus [10]): 101.7%

EC50 (Rattus norvegicus [1]): 162 µM
SMILES: CCNC1=NS(=O)(=O)c2cc(OCC)ccc2N1
Residual insulin release (Rattus norvegicus [11]): 75%

EC50 (Rattus norvegicus [1]): 6.1 µM
SMILES: CCC(C)NC1=NS(=O)(=O)c2cc([N+](=O)[O-])ccc2N1 (centres undefined)
Residual insulin release (Rattus norvegicus [12]): 63.3%

EC50 (Rattus norvegicus [1]): > 30 µM
SMILES: CCCCCc1ccc2c(c1)S(=O)(=O)NC(NC1CCC1)=N2
Residual insulin release (Rattus norvegicus [4]): 95.3%

EC50 (Rattus norvegicus [1]): 57.9 µM
SMILES: N#Cc1ccc2c(c1)S(=O)(=O)N=C(NC1CCC1)N2
Residual insulin release (Rattus norvegicus [4]): 102.6%
Residual insulin release (Rattus norvegicus [20]): 54.3%

EC50 (Rattus norvegicus [1]): 126 µM
SMILES: CCC(C)NC1=NS(=O)(=O)c2cc(S(C)(=O)=O)ccc2N1 (centres undefined)
Residual insulin release (Rattus norvegicus [3]): 97.2%

EC50 (Rattus norvegicus [1]): 6.6 µM
SMILES: CCCCCc1ccc2c(c1)S(=O)(=O)NC(NCC)=N2
Residual insulin release (Rattus norvegicus [3]): 104%

EC50 (Rattus norvegicus [1]): 2.9 µM
SMILES: CCCNC1=NS(=O)(=O)c2cc(C(F)(F)F)ccc2N1
Residual insulin release (Rattus norvegicus [22]): 77.9%
Residual insulin release (Rattus norvegicus [29]): 52%
